Source: PubChem BioAssay
Most compounds without a hit are left out; they make up all but 2.2% or so of the library.
TRAIL sens C8: caspase-8 TRAIL sensitization; NB7+C8 cells + TRAIL, ATPlite viability luminescence; inhibition (viability loss, TRAIL sensitization), % at 10 µM; actives 1% (n = 360,000); AID 624354;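 active means compounds causing at least 50% loss of cell viability in the single-dose screen, relative to plate controls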
Wee1 stabilizer: human Wee1 degradation inhibition, primary screen; HeLa Luc-Wee1K328M stability, luciferase luminescence; 100% = proteasome inhibitor MG132 effect; reporter increase, % at 5 µM; actives 1.2% (n = 220,000); AID 1321;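 active means activation above the mean of all tested compounds plus 3 SD, set per screening run, cut at about 8.8% in these data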;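 further: cells exposed to compound for 20 h before luminescence read; 0% = DMSO alone and 100% = MG132 at 30 µM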
Target sequence (P30291 whole entry K328M): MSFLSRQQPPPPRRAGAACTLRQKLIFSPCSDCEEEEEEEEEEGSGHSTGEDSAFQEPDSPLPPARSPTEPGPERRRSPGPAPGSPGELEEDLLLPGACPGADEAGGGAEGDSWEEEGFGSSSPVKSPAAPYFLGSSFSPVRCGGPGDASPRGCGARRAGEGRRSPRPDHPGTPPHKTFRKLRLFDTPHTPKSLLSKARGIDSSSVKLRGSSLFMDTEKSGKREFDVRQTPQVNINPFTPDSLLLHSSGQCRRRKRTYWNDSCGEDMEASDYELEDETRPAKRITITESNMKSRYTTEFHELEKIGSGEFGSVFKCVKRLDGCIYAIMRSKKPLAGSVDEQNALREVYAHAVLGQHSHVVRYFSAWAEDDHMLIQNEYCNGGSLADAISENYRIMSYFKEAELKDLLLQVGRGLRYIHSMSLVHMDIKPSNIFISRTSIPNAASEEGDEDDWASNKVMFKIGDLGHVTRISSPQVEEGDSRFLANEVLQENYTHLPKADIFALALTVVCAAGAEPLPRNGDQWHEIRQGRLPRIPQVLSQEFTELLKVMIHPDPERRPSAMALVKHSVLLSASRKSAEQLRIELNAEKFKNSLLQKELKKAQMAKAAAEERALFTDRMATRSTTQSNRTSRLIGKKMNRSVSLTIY
PKD1 inh: PKD1 (human) kinase inhibition | Q15139 | PKD1 kinase fluorescence polarization assay | inhibition, % (concentration not given with the values) | actives 0.056% (n = 200,000) | AID 797; in the data active means inhibition above about 50%
PPC-1+TRAIL kill: kills PPC-1 cancer cells in the presence of TRAIL | actives 0.41% (n = 220,000) | PPC-1 cells + TRAIL, ATPLite viability luminescence | cell killing (% activity), % at 4 µM or 5 µM | AID 1443;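 active means cell killing above 50% in the first pass at 4 µM, then a duplicate retest at 5 µM averaging 50% or more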;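 further: plate controls were cells with TRAIL plus DMSO for no effect and medium-only wells lacking cells for full effect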
FLuc inh counter: Photinus pyralis luciferase inhibition counter-screen; actives 1.5% (n = 200,000); AID 1006; P08659; ATPLite firefly luciferase biochemical luminescence, 10 min; inhibition, % at 10 µM;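 active means inhibition above about 50% when tested at 10 µM, limit read from the data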
FLuc act counter: firefly luciferase counter-screen for stimulation assays; 200,000 tested, under 10 active; P08659; ATPlite luciferase biochemical, luminescence, 10 min; 0 = ATP-free wells, 1 = DMSO control; activation factor at 10 µM;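 active means luciferase activation factor, scaled between plate controls, of at least 2 with compound at 10 µM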
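System: luciferase plus luciferin reagent, cell-free; medium: PBS as buffer for the ATP substrate; dosing: test compounds dosed from 2 mM stocks in 100% DMSO; timing: 10 min post-reagent at room temperature; measured by: luminescence measurement of luciferase light output; evaluation: luciferase activation, seen as luminescence increase over controls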
Numbers without * were called inactive.

CC(C)N1CCNCC1 was read as TRAIL sens C8 -10, Wee1 stabilizer 7, PKD1 inh -4, PPC-1+TRAIL kill 4, FLuc inh counter -2 and FLuc act counter 1.
`C[C@]12C(=O)N(c3ccc(Cl)cc3)C(=O)N1[C@@H]1c3ccccc3OC[C@@H]1[C@H]2c1ccccc1` gave TRAIL sens C8 10.
`CCN1CCc2nc(NC(=O)CC(c3ccccc3)c3ccccc3)sc2C1` gave TRAIL sens C8 1, Wee1 stabilizer -1, PKD1 inh -7, PPC-1+TRAIL kill 14, FLuc inh counter -11 and FLuc act counter 1.1.
Screening O=C(Nc1ccc2ccccc2c1)c1ccc(Cl)cc1Cl returned TRAIL sens C8 61*, Wee1 stabilizer 5 and PPC-1+TRAIL kill 41.
Cc1cc(C(=O)N/N=C/C=C/c2ccc([N+](=O)[O-])cc2)n[nH]1 was read as TRAIL sens C8 0, Wee1 stabilizer 2, PKD1 inh -3, PPC-1+TRAIL kill 8, FLuc inh counter -3 and FLuc act counter 1.
Screening Cc1ccc(NC(=O)COC(=O)Cc2ccsc2)c(C)c1 returned TRAIL sens C8 -2, Wee1 stabilizer -1, PKD1 inh -3, PPC-1+TRAIL kill -17, FLuc inh counter 0 and FLuc act counter 1.
Screening Cc1cc(C)cc(NS(=O)(=O)c2ccc3[nH]cc(C(=O)NCc4ccco4)c(=O)c3c2)c1 returned TRAIL sens C8 84*, Wee1 stabilizer 2, PKD1 inh 0, PPC-1+TRAIL kill 19, FLuc inh counter -4 and FLuc act counter 1.
For N#C/C(=N\Nc1ccccc1)C(=N)N1CCCCCC1 the results were TRAIL sens C8 22, Wee1 stabilizer 8 and PPC-1+TRAIL kill 21.
`C#CCSc1nnc(-c2ccc(C)cc2)o1` gave TRAIL sens C8 90*, Wee1 stabilizer 0, PKD1 inh -7, PPC-1+TRAIL kill 17, FLuc inh counter 56* and FLuc act counter 0.4.
For CCc1ccccc1NC(=O)CNCC(=O)Nc1ccccc1CC the results were TRAIL sens C8 -6.
Screening CCCCn1c(N)c(N(CCOC)C(=O)CCNC(=O)c2ccc(Br)cc2)c(=O)[nH]c1=O returned TRAIL sens C8 -13.
For Cc1cc(C)cc(NC(=O)/C(C#N)=C/c2cn(CC(=O)NCc3ccco3)c3ccccc23)c1 the results were TRAIL sens C8 66*, Wee1 stabilizer 0, PKD1 inh 2, PPC-1+TRAIL kill 50*, FLuc inh counter -4 and FLuc act counter 1.
For CC(=O)C1=C(O)C(=O)N(c2ccc(Br)cn2)C1c1ccc(Br)cc1 (stereo not given) the results were TRAIL sens C8 -2, Wee1 stabilizer 10* and PPC-1+TRAIL kill 8.
`O=C(O)c1cccc(-c2noc(-c3cccc(Cl)c3)n2)c1` gave TRAIL sens C8 62*.
For COc1cc2nc(N3CCNCC3)nc(N)c2cc1OC the results were TRAIL sens C8 53*, Wee1 stabilizer 1, PKD1 inh -1, PPC-1+TRAIL kill 23, FLuc inh counter -8 and FLuc act counter 1.1.
Cc1cc(C)n2nc(C(=O)Nc3ccc4c(c3)OCO4)nc2n1 was read as TRAIL sens C8 7, Wee1 stabilizer 1, PKD1 inh -6, PPC-1+TRAIL kill 37, FLuc inh counter 29 and FLuc act counter 0.7.
Screening Cc1cc(C=C2C(=O)CCCC2=O)c(C)n1-c1ccccc1 returned TRAIL sens C8 -7, Wee1 stabilizer -5, PKD1 inh -5, PPC-1+TRAIL kill 3, FLuc inh counter 15 and FLuc act counter 0.8.
Screening O=C(O)C1CCCCN1C(=O)c1ccc(S(=O)(=O)N2CCCCCC2)cc1 (stereo not given) returned TRAIL sens C8 -10.
For C#CCOCCOCCOCCNc1nc(N2CCN(C(=O)[C@H]([C@@H](C)CC)n3cc([C@@H](N)CC(C)C)nn3)CC2)nc(N2CCN(C(=O)[C@H](CCCCN)n3cc([C@@H](N)CO)nn3)CC2)n1 the results were TRAIL sens C8 -15, Wee1 stabilizer 9.2*, PKD1 inh -3, PPC-1+TRAIL kill 16, FLuc inh counter -4 and FLuc act counter 1.
`C/C(=N\OC(=O)c1ccccc1F)c1nccs1` gave TRAIL sens C8 4, Wee1 stabilizer -1, PKD1 inh -4, PPC-1+TRAIL kill -10, FLuc inh counter 85* and FLuc act counter 0.2.
CC(C)N(C(=O)NC(=O)NCC1CCCO1)S(C)(=O)=O (stereo not given) was read as TRAIL sens C8 -18, Wee1 stabilizer 9.5*, PKD1 inh 4, PPC-1+TRAIL kill 13, FLuc inh counter -4 and FLuc act counter 1.
Cc1cc(C)cc(N(C(=O)CNS(=O)(=O)c2ccccc2)C(C(=O)NCc2ccccc2)c2ccc(C)o2)c1 (stereo not given) was read as TRAIL sens C8 4, Wee1 stabilizer 11*, PKD1 inh 5, PPC-1+TRAIL kill 5, FLuc inh counter -5 and FLuc act counter 1.
